The source made the active and inactive calls. The rule behind the calls is not given here.
Legend:
MCF7 = assay: Cytotoxicity against human MCF7 cells after 72 hrs by SRB assay; type: functional, cell-based; conditions: MCF7, 72 h
Procedure, shortened: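 Cells kept in DMEM with 10% FCS and penicillin/streptomycin at 37°C, 5% CO2. 2000–3000 cells/well were seeded, and medium was refreshed the next day. DMSO solutions were added over 2.5–40 µM with matched DMSO-only controls for 72 h. Cells were then TCA-fixed, stained with 0.4% SRB in 1% acetic acid, solubilized in 10 mM Tris pH 8 and read at 515 nm. Data were normalized to DMSO wells and expressed as mean ±SD.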

Huh-7 [1] = assay: Induction of cell death in human HuH7 cells assessed as induction of intracytoplasmic vacuoles at cytotoxic IC50 level after 72 hrs by inverted light microscopy; type: functional, cell-based
Procedure, shortened: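 They were viewed under an inverted light microscope at 20× for death morphology, including intracytoplasmic vacuoles.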

Huh-7 [2] = assay: Induction of cell death in human HuH7 cells assessed as DNA fragmentation at cytotoxic IC50 level after 72 hrs by Hoechst 33258 staining based […]; type: functional
Procedure, shortened: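 Cells were washed in cold PBS, fixed 10 min in cold methanol and stained with Hoechst 33258 at 3 µg/mL for 5 min in the dark. Nuclear condensation and fragmentation were examined by fluorescence microscopy at 40×.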

[3] = Induction of cell cycle arrest in human HuH7 cells assessed as accumulation at G2/M phase at cytotoxic IC50 level after 48 hrs by propidium iodide staining based FACS method; type: functional, Huh-7
Procedure, shortened: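 Huh7 cells were seeded at 150,000–300,000 per 100-mm dish and left 24 h. […] Cells were stained with a propidium iodide-containing cell cycle reagent, and subG1, G0/G1, S and G2/M fractions were scored by flow cytometry.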

[4] = molecular target: Mitogen-activated protein kinase 7 (Homo sapiens) (UniProt Q13164); assay: Inhibition of ERK5 (unknown origin) assessed as remaining enzyme activity at 10 uM by radioactive [33P]-ATP filter binding assay
Procedure, shortened: (§1)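 A single 10 µM concentration was tested across a 140-kinase panel. Activity was measured by a radioactive 33P-ATP filter-binding assay run at the International Center for Kinase Profiling, University of Dundee.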

[5] = molecular target: Ribosomal protein S6 kinase alpha-1 (Homo sapiens) (UniProt Q15418); assay: Inhibition of RSK1 (unknown origin) assessed as remaining enzyme activity at 10 uM by radioactive [33P]-ATP filter binding assay
[6] = molecular target: Ribosomal protein S6 kinase beta-1 (Homo sapiens) (UniProt P23443); assay: Inhibition of S6K1 (unknown origin) assessed as remaining enzyme activity at 10 uM by radioactive [33P]-ATP filter binding assay
[7] = molecular target: Ribosomal protein S6 kinase alpha-5 (Homo sapiens) (UniProt O75582); assay: Inhibition of MSK1 (unknown origin) assessed as remaining enzyme activity at 10 uM by radioactive [33P]-ATP filter binding assay
[8] = molecular target: Myosin light chain kinase, smooth muscle (Homo sapiens) (UniProt Q15746); assay: Inhibition of smMLCK (unknown origin) assessed as remaining enzyme activity at 10 uM by radioactive [33P]-ATP filter binding assay
[9] = molecular target: Death-associated protein kinase 1 (Homo sapiens) (UniProt P53355); assay: Inhibition of DAPK1 (unknown origin) assessed as remaining enzyme activity at 10 uM by radioactive [33P]-ATP filter binding assay; procedure, shortened: as §1
[10] = molecular target: Aurora kinase B (Homo sapiens) (UniProt Q96GD4); assay: Inhibition of Aurora B (unknown origin) assessed as remaining enzyme activity at 10 uM by radioactive [33P]-ATP filter binding assay; procedure, shortened: as §1
[11] = molecular target: Serine/threonine-protein kinase STK11 (Homo sapiens) (UniProt Q15831); assay: Inhibition of LKB1 (unknown origin) assessed as remaining enzyme activity at 10 uM by radioactive [33P]-ATP filter binding assay
[12] = molecular target: MAP/microtubule affinity-regulating kinase 4 (Homo sapiens) (UniProt Q96L34); assay: Inhibition of MARK4 (unknown origin) assessed as remaining enzyme activity at 10 uM by radioactive [33P]-ATP filter binding assay
[13] = molecular target: Tyrosine-protein kinase Yes (Homo sapiens) (UniProt P07947); assay: Inhibition of YES1 (unknown origin) assessed as remaining enzyme activity at 10 uM by radioactive [33P]-ATP filter binding assay
[14] = molecular target: Tyrosine-protein kinase BTK (Homo sapiens) (UniProt Q06187); assay: Inhibition of BTK (unknown origin) assessed as remaining enzyme activity at 10 uM by radioactive [33P]-ATP filter binding assay; procedure, shortened: as §1
[15] = molecular target: Ephrin type-B receptor 1 (Homo sapiens) (UniProt P54762); assay: Inhibition of EPHB1 (unknown origin) assessed as remaining enzyme activity at 10 uM by radioactive [33P]-ATP filter binding assay; procedure, shortened: as §1
[16] = molecular target: Receptor tyrosine-protein kinase erbB-4 (Homo sapiens) (UniProt Q15303); assay: Inhibition of HER4 (unknown origin) assessed as remaining enzyme activity at 10 uM by radioactive [33P]-ATP filter binding assay
[17] = molecular target: Insulin-like growth factor 1 receptor (Homo sapiens) (UniProt P08069); assay: Inhibition of IGF1R (unknown origin) assessed as remaining enzyme activity at 10 uM by radioactive [33P]-ATP filter binding assay
[18] = molecular target: Insulin receptor (Homo sapiens) (UniProt P06213); assay: Inhibition of IR (unknown origin) assessed as remaining enzyme activity at 10 uM by radioactive [33P]-ATP filter binding assay
[19] = molecular target: Casein kinase I isoform gamma-2 (Homo sapiens) (UniProt P78368); assay: Inhibition of CK1gamma2 (unknown origin) assessed as remaining enzyme activity at 10 uM by radioactive [33P]-ATP filter binding assay; procedure, shortened: as §1
[20] = molecular target: Dual specificity tyrosine-phosphorylation-regulated kinase 2 (Homo sapiens) (UniProt Q92630); assay: Inhibition of DYRK2 (unknown origin) assessed as remaining enzyme activity at 10 uM by radioactive [33P]-ATP filter binding assay; procedure, shortened: as §1
[21] = molecular target: Dual specificity tyrosine-phosphorylation-regulated kinase 3 (Homo sapiens) (UniProt O43781); assay: Inhibition of DYRK3 (unknown origin) assessed as remaining enzyme activity at 10 uM by radioactive [33P]-ATP filter binding assay; procedure, shortened: as §1
[22] = molecular target: Serine/threonine-protein kinase Nek6 (Homo sapiens) (UniProt Q9HC98); assay: Inhibition of NEK6 (unknown origin) assessed as remaining enzyme activity at 10 uM by radioactive [33P]-ATP filter binding assay
[23] = molecular target: Inhibitor of nuclear factor kappa-B kinase subunit beta (Homo sapiens) (UniProt O14920); assay: Inhibition of IKKbeta (unknown origin) assessed as remaining enzyme activity at 10 uM by radioactive [33P]-ATP filter binding assay
[24] = molecular target: Serine/threonine-protein kinase PAK 5 (Homo sapiens) (UniProt Q9P286); assay: Inhibition of PAK5 (unknown origin) assessed as remaining enzyme activity at 10 uM by radioactive [33P]-ATP filter binding assay
[25] = molecular target: Serine/threonine-protein kinase 24 (Homo sapiens) (UniProt Q9Y6E0); assay: Inhibition of MST3 (unknown origin) assessed as remaining enzyme activity at 10 uM by radioactive [33P]-ATP filter binding assay
[26] = molecular target: Mitogen-activated protein kinase kinase kinase 5 (Homo sapiens) (UniProt Q99683); assay: Inhibition of ASK1 (unknown origin) assessed as remaining enzyme activity at 10 uM by radioactive [33P]-ATP filter binding assay; procedure, shortened: as §1

Sequence of Serine/threonine-protein kinase PAK 5 (Homo sapiens) (Q9P286 whole entry, looked up): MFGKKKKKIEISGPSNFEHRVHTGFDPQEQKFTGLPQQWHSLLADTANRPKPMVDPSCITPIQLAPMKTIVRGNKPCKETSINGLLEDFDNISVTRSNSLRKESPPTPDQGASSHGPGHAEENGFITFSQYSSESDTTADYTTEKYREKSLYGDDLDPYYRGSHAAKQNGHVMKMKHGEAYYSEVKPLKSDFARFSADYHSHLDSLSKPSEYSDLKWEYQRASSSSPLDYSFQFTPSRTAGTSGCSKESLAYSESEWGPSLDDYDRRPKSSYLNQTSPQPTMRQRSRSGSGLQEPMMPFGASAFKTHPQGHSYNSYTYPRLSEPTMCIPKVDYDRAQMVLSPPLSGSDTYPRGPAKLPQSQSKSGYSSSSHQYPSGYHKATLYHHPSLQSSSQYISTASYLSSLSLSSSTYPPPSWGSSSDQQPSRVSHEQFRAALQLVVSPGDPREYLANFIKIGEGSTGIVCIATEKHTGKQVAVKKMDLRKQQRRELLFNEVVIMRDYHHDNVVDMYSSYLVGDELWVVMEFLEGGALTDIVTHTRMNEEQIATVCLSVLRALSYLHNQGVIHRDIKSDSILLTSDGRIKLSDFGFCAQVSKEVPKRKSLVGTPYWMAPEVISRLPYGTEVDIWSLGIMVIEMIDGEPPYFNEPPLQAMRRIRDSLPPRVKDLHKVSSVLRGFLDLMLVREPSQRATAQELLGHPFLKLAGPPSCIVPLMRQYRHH
Sequence of Ribosomal protein S6 kinase alpha-5 (Homo sapiens) (O75582 whole entry, looked up): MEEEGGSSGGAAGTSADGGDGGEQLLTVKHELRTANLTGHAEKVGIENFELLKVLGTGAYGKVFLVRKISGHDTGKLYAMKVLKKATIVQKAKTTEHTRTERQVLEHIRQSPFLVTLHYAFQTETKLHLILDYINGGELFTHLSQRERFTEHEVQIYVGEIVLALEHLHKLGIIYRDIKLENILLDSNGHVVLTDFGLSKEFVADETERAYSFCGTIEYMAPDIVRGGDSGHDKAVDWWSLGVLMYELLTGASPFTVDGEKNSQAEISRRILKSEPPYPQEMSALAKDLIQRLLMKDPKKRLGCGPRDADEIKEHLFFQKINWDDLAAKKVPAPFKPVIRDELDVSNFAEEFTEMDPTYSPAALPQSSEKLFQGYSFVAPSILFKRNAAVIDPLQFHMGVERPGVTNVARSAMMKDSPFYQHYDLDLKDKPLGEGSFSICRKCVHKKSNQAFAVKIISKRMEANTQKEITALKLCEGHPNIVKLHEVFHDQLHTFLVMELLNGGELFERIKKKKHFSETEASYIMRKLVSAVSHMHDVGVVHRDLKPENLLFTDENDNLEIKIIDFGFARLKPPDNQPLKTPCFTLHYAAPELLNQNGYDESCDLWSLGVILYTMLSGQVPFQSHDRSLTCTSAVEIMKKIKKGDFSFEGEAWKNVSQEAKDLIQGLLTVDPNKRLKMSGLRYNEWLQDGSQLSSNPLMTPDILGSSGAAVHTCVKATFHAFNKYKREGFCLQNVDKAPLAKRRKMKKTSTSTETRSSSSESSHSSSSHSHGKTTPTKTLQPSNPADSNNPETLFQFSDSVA
Sequence of Ephrin type-B receptor 1 (Homo sapiens) (P54762 whole entry): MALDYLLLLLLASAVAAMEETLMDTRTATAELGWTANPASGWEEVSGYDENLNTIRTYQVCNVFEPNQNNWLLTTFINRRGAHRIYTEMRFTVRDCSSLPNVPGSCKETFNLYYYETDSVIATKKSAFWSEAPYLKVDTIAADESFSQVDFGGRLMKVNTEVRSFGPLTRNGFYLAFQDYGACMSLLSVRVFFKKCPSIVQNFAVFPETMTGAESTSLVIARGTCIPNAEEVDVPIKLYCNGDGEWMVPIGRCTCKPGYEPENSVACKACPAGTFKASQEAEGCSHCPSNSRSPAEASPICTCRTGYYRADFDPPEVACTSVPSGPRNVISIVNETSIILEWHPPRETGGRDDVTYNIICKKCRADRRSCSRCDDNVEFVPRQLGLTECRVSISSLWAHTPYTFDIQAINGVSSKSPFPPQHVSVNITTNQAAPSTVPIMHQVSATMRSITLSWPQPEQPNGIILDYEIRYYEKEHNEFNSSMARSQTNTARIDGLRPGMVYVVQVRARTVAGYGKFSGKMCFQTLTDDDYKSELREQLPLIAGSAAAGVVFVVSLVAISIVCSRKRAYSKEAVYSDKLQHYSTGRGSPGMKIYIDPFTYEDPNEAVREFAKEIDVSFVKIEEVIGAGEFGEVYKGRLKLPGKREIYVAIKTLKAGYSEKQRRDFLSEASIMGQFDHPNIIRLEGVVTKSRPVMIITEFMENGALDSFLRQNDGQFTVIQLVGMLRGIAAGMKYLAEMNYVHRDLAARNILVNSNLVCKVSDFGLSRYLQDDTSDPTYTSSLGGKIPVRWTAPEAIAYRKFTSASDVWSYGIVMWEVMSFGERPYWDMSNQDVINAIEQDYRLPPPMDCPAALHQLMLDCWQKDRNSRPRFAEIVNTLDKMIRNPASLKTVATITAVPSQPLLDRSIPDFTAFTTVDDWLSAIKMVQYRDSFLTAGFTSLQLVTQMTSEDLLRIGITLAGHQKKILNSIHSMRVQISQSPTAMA
Sequence of Dual specificity tyrosine-phosphorylation-regulated kinase 2 (Homo sapiens) (Q92630 whole entry): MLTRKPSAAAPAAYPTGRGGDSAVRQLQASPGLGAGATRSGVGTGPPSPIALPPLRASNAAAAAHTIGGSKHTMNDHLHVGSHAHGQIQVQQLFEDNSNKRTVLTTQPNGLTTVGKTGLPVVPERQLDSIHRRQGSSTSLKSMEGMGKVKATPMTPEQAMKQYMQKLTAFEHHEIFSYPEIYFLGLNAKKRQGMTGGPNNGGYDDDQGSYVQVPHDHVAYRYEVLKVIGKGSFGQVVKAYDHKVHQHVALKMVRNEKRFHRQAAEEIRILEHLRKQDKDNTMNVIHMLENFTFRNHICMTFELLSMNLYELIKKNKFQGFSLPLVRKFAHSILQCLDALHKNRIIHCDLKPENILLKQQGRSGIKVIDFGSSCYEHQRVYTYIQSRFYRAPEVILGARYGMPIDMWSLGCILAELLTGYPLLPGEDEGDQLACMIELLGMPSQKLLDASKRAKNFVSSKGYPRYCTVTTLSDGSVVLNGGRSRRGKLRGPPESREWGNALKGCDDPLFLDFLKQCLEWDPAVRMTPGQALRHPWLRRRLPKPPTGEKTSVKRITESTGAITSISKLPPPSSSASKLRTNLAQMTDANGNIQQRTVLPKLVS
Sequence of Dual specificity tyrosine-phosphorylation-regulated kinase 3 (Homo sapiens) (O43781 whole entry): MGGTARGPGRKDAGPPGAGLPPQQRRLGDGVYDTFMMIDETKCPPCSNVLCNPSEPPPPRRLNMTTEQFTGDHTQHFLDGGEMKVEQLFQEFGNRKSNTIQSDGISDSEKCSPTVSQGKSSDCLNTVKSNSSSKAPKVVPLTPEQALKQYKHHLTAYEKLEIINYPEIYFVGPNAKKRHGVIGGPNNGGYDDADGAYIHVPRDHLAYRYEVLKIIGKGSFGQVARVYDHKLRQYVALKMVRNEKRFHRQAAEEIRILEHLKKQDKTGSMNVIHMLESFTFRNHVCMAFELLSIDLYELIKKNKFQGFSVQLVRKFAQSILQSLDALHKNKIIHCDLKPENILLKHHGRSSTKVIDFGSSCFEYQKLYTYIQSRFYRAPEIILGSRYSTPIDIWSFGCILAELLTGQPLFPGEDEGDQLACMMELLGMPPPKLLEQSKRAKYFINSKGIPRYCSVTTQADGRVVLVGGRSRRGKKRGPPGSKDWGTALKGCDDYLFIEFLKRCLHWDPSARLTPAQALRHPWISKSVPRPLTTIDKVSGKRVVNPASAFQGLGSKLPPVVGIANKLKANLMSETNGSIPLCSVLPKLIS
Sequence of Aurora kinase B (Homo sapiens) (Q96GD4 whole entry): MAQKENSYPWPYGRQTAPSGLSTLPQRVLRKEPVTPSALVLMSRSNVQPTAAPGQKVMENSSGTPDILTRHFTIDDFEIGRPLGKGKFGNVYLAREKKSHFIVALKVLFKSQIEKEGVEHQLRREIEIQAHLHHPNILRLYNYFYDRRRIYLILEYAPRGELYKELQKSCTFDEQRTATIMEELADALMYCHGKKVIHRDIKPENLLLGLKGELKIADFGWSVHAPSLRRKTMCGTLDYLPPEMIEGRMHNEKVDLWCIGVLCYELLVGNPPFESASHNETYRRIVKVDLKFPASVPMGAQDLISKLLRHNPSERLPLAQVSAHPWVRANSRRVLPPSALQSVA
Sequence of Tyrosine-protein kinase BTK (Homo sapiens) (Q06187 whole entry): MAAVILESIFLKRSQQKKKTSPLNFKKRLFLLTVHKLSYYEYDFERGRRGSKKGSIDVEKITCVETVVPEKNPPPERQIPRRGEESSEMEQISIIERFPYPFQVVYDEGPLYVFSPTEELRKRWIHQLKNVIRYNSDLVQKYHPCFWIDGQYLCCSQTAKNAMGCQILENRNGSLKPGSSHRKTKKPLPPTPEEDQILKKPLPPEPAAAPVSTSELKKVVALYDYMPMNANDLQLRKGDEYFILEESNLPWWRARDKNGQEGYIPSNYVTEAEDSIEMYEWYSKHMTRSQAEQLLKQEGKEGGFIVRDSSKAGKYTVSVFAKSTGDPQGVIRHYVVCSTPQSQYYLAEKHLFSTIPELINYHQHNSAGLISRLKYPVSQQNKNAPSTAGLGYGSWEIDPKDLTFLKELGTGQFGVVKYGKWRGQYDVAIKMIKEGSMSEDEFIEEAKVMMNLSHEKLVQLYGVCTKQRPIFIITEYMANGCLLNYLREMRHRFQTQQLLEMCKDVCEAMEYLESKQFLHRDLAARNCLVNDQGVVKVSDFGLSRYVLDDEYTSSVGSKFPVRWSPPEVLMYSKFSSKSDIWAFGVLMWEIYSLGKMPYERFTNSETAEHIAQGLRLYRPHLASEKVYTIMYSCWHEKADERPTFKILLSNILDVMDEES
Sequence of Serine/threonine-protein kinase Nek6 (Homo sapiens) (Q9HC98 whole entry): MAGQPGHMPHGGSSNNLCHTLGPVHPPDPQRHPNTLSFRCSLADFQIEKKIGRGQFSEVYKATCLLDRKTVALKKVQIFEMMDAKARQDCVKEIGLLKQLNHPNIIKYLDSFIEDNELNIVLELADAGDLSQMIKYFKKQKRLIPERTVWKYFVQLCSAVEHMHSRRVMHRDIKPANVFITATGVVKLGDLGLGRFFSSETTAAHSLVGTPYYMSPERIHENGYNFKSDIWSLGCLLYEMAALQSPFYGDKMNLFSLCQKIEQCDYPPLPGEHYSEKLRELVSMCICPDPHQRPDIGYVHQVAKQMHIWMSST

With `Cc1ccc(-c2cc(C(=O)Nc3ccnc(Cl)c3)nn2-c2ccc3ccccc3n2)cc1` the IC50 (MCF7) was 3.3 µM, the Activity (Huh-7 [1]) was “Active” and the Activity (Huh-7 [2]) was “Active”. For the same compound, the Activity [3] was 27.8%, the Activity [4] was 74% and the Activity [5] was 108%. For the same compound, the Activity [6] was 88%, the Activity [7] was 89% and the Activity [8] was 103%. It also gave an Activity [9] of 112%, an Activity [10] of 104% and an Activity [11] of 115%. For the same compound, the Activity [12] was 76%, the Activity [13] was 108% and the Activity [14] was 92%. It also gave an Activity [15] of 128%, an Activity [16] of 128% and an Activity [17] of 98%. The Activity [18] was 96%, the Activity [19] was 99% and the Activity [20] was 96%. It also gave an Activity [21] of 86%, an Activity [22] of 116% and an Activity [23] of 70%. It also gave an Activity [24] of 97%, an Activity [25] of 106% and an Activity [26] of 97%.

Reference: ChEMBL document CHEMBL3351385, “Synthesis and preliminary mechanistic evaluation of 5-(p-tolyl)-1-(quinolin-2-yl)pyrazole-3-carboxylic acid amides with potent antiproliferative activity on human cancer cell lines” (Eur J Med Chem, 2014)
